From PubChem
DNMT1 inh: human DNMT1 methyltransferase inhibitors, primary screen, biochemical, molecular beacon, fluorescence, HinP1I cleavage, uHTS | DNA (cytosine-5)-methyltransferase 1 (Homo sapiens), P26358 | actives 0.83% (n = 360,000) | inhibition (reported as % activation of signal), % at 10 µM; in the data active means inhibition above about 50%
SUMO1-SIM PPI: modulators of SUMO1 protein-protein interactions, primary screen, biochemical, uHTS | SUMO1 binding to a labelled peptide, TR-FRET, 1 h | AID 602429, 2012 | inhibition, % at 20 µM | actives 0.33% (n = 360,000); in the data active means inhibition above about 37%
Target sequence (P63165 whole entry, looked up): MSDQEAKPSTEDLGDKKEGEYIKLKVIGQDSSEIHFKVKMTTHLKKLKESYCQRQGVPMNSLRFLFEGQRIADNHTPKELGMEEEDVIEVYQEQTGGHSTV
NadD inh: inhibitors of S. aureus NadD, primary screen, biochemical, colorimetric, uHTS. purified NadD enzyme, colorimetric absorbance read-out. actives 0.78% (n = 360,000). AID 602399, 2012. Nicotinate-nucleotide adenylyltransferase NadD (Staphylococcus aureus N315). inhibition, % at 20 µM; in the data active means inhibition above about 26%
LMPTP inh: LMPTP phosphatase inhibitors, primary screen, biochemical, fluorescence intensity, uHTS. actives 0.22% (n = 360,000). inhibition, % at 20 µM. recombinant LMPTP-A, OMFP fluorogenic substrate;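 active means compounds that cut the enzyme signal by at least half of the control window in the single-dose screen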;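 further: plate controls were DMSO wells with enzyme plus substrate for no effect and substrate without enzyme for full effect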
Target sequence (P24666 whole entry, looked up): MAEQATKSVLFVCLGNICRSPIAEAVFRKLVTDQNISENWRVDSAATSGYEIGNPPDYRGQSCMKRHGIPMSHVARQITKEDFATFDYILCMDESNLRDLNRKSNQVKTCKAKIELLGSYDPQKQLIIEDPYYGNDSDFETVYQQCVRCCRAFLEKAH
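Test system – LMPTP-A phosphatase enzyme · Quantity – 0.625 nM LMPTP-A final · Reagent – OMFP substrate, 400 µM final · Dosing – one test concentration per compound, 20 µM, with 3% DMSO overall · Timing – 50 min enzyme reaction at room temperature, protected from light · Detection – fluorescence intensity · Controls – substrate-only low control, DMSO enzyme-plus-substrate high control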
Scp1 inh: Scp-1 phosphatase inhibitors, primary screen, biochemical, colorimetric, uHTS | Carboxy-terminal domain RNA polymerase II polypeptide A small phosphatase 1 (Homo … | Recombinant Scp1, phosphopeptide, malachite green phosphate absorbance | inhibition, % at 20 µM | actives 0.88% (n = 340,000) | AID 493091, 2011;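 active means inhibition above about 50% at 20 µM, limit read from the data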;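 further: plate controls were DMSO wells with enzyme for no effect and wells lacking enzyme for full effect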
Target sequence (Q9GZU7 76-261 limits assumed): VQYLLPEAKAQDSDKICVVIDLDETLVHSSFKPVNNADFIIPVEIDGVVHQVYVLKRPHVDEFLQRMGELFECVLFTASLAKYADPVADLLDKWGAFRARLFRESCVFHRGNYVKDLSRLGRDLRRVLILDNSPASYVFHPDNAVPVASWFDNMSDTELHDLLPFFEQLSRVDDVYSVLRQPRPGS
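Test system: SCP-1 catalytic domain; Buffer or medium: Acidic Tris acetate buffer with magnesium and detergent; Also added: Phosphorylated 17-residue peptide substrate; Compound: single 20 µM dose, 1% DMSO; Schedule: enzyme reaction 45 min at room temperature, colour 5 min, stabilisation 30 min; Signal: Phosphate-binding colour reagent, absorbance read at 630 nm.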
STEP block: STEP phosphatase inhibitors, primary screen, biochemical, fluorescence intensity, uHTS | recombinant STEP, OMFP fluorogenic substrate | Tyrosine-protein phosphatase non-receptor type 5 (Homo sapiens), P54829 | actives 0.25% (n = 360,000) | inhibition, % at 20 µM;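 active means inhibition at 20 µM, scaled per plate between control wells, above about 37%, limit read from the data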;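 further: 0% = DMSO with enzyme and substrate and 100% = substrate only without enzyme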
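Test system: STEP tyrosine phosphatase / Reagent: OMFP at 25 µM / Doses: 20 µM, 1% DMSO / Read-out: percent inhibition scaled to no-enzyme and uninhibited-enzyme controls, plate-pattern corrected / Detection: FITC-channel fluorescence of OMFP product / Medium: Bis-Tris buffer pH 6.0, 2.5 mM DTT, 0.005% Tween 20 / Schedule: 20 min at room temperature, dark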
Scp-1 conf: Scp-1 phosphatase inhibitors, retest, confirmation, biochemical, colorimetric, single concentration; shares compounds with Scp1 inh; recombinant SCP-1 catalytic domain, phosphate release, malachite green absorbance; inhibition, % at 20 µM; actives 61% (n = 2,500);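 further: plate controls were DMSO with enzyme for no effect and buffer wells lacking enzyme for full effect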
Scp-1 MG ctr: colorimetric readout interference by compounds, confirmation, artefact control for Scp-1 inhibitor project, biochemical, single concentration; apparent inhibition (interference), % at 20 µM; Colorimetric interference counterscreen, malachite green absorbance 630 nm; 2,500 tested, under 10 active; shares compounds with Scp1 inh;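 further: compounds added after enzyme reaction finished so only phosphate colour detection is probed; plate controls were DMSO wells with completed Scp-1 reaction for no effect and substrate wells lacking enzyme for full effect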
Scp-1 Tm shift: Scp-1 binding by thermal shift, confirmation, orthogonal assay for Scp-1 inhibitor project, biophysical, differential scanning fluorimetry | shares compounds with Scp1 inh | Recombinant SCP1, Sypro Orange thermal shift Tm | thermal shift relative to vanadate control, % at 40 µM | actives 25% (n = 1,500);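 active means substances whose mean melting-temperature shift, as a percentage of the reference inhibitor's shift, reaches about 5.3%, limit read from the data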;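 further: 0% = Tm of DMSO wells and 100% = Tm with sodium orthovanadate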
* = called active by the depositor; nt = no result shown. A selection: hits, their analogues and other compounds. The true share with any hit is near 2.3%.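 How the source made its calls, unless noted: active means inhibition of at least 30% at 20 µM; inactive means the rest.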

SMILES	DNMT1 inh	SUMO1-SIM PPI	NadD inh	LMPTP inh	Scp1 inh	STEP block	Scp-1 conf	Scp-1 MG ctr	Scp-1 Tm shift
Cc1nc2ccc(C(=O)O)cc2c2c1CC(C)S2 (centres undefined)	54.3*	16.0	6.9	-0.1	79.1*	6.9	60.7*	-9.5	4.2
CC(=O)c1ccc(NC(=O)CCc2nc3sc4c(c3c(=O)[nH]2)CCCC4)cc1	17.4	-1.3	17.1	8.4	51.8*	4.2	65.1*	-21.3	-0.2
O=C1/C(=C\c2cccc([N+](=O)[O-])c2O)SC(=S)N1Cc1ccccc1	7.5	22.5	11.2	9.4	73.3*	6.5	15.5	-24.7	nt
Nn1c(SCC(=O)Nc2ccc3c(c2)OCCO3)nnc1C(F)(F)F	1.5	0.3	1.4	-4.0	99.6*	0.4	10.0	0.3	nt
N/C(=N\NC(=O)c1cccc(F)c1)c1cc2ccccc2oc1=O	3.1	-23.5	-0.9	0.4	52.7*	12.8	72.4*	-17.0	-1.6
COc1ccc(CCNC(C(=O)Nc2cc(C)cc(C)c2)c2ccccc2)cc1 (centres undefined)	-2.9	1.8	-1.6	3.9	54.1*	0.2	-9.0	-5.4	nt
CCN1C(=O)[C@H]2[C@@H](c3ccc(C)cc3)N3C(=O)N(c4ccc(OC)cc4)C(=O)[C@@]3(C)[C@H]2C1=O	3.3	-0.8	-5.0	-2.1	-11.2	-4.0	nt	nt	nt
COc1ccccc1C(C)Nc1nc(-c2cccnc2)nc2ccccc12 (centres undefined)	-5.0	15.2	-3.6	14.3	61.3*	0.6	-8.1	-12.6	nt
CCOC(=O)C1=C(C)NC(=O)NC1c1c(OCC(=O)N2CCCCC2)ccc2ccccc12 (centres undefined)	4.9	-4.2	2.2	-0.2	-4.6	1.5	-8.4	-9.0	nt
Cn1nc(-c2ccccc2)nc1-c1ccccc1	2.3	-0.4	-3.6	-1.0	-3.0	-2.5	nt	nt	nt
C[N+]1(CN2C(=O)C3C4C=CC(C4)C3C2=O)CCCCC1 (centres undefined)	2.6	-3.5	10.7	-2.8	102.7*	-1.5	88.6*	-7.1	2.9
CC(Sc1nc2ccccc2c(=O)n1CCc1ccc(S(N)(=O)=O)cc1)C(=O)NC(N)=O (centres undefined)	-1.3	0.5	-5.5	-1.1	-3.4	-3.5	nt	nt	nt
CCc1nnc(NC(=O)CCC(=O)N2CCN(C3c4ccccc4-c4ccccc43)CC2)s1	-2.2	-5.0	-0.5	0.4	71.9*	0.6	-20.6	-12.0	nt
COc1ccccc1NS(=O)(=O)c1ccc2[nH]c(=S)oc2c1	7.1	12.2	0.5	0.8	58.7*	-5.3	-7.4	-12.3	nt
CC(C)C(=O)Nc1ccc(C(=O)N/N=C/c2cc(Br)cc(Br)c2O)cc1	41.3	-0.5	13.6	-1.4	54.6*	13.6	16.1	-17.8	nt
O=C(/C=C\Nc1ccc2c(c1)OCO2)c1ccc(Cl)s1	8.3	-7.5	5.8	63.5*	91.2*	2.1	74.9*	0.3	-0.1
COc1ccc(C(=O)N/N=C/c2ccc(OC)c(COc3ccccc3)c2)cc1	-4.2	-3.8	-1.2	0.4	0.1	2.0	nt	nt	nt
CC1(C(=O)Nc2ccc(Cl)c(Cl)c2)CCN1C(=O)CCC1CCCC1 (centres undefined)	5.0	6.9	0.8	1.8	nt	1.0	nt	nt	nt
COc1ccc(C(=O)NCc2nnc(SCC(=O)Nc3ccccc3F)o2)cc1	2.8	-1.1	3.1	-0.7	51.9*	-1.0	-24.1	-19.4	nt
COc1ccc2cc3cc(C(=O)NCc4ccco4)oc3nc2c1	4.9	-5.9	-1.5	0.1	60.7*	3.4	56.0*	-12.6	-13.3
CC(C)(C)NS(=O)(=O)c1ccc(CCC(=O)NCc2ccccn2)cc1	-2.4	3.8	-3.7	-1.1	-6.2	4.7	nt	nt	nt
CC[n+]1c(C)cc(C)n1-c1ccccc1	-39.8	-1.6	15.8	0.3	95.2*	-0.4	91.7*	-8.7	-7.1
CCOc1cc(/C=N/N=C2/NC(=O)C(CC(=O)O)S2)ccc1OCc1ccccc1Cl (centres undefined)	1.2	-3.2	17.6	0.9	75.2*	7.7	63.9*	-16.7	-16.8
COc1ccc(C(=O)OCC(=O)NCc2ccco2)cc1OC	28.9	11.1	8.3	3.8	55.5*	2.0	52.5*	-16.4	-2.9
Cc1cc(C)cc(NC(=O)C(OC(=O)c2cccs2)c2ccccc2)c1 (centres undefined)	-1.1	1.6	-12.3	1.8	-10.5	0.2	nt	nt	nt
SMILES	DNMT1 inh	SUMO1-SIM PPI	NadD inh	LMPTP inh	Scp1 inh	STEP block	Scp-1 conf	Scp-1 MG ctr	Scp-1 Tm shift
O=C(NCC1CCCCC1)c1csc([C@@H]2O[C@H](CO)[C@H](O)[C@H](O)[C@H]2O)n1	-2.0	1.3	0.5	-1.3	nt	0.3	nt	nt	nt
COc1cccc(C2c3c(-c4ccccc4)n[nH]c3C(=O)N2c2ccc(C(=O)O)cc2)c1 (centres undefined)	2.0	9.8	-1.7	-1.0	53.2*	3.2	51.6*	-20.8	23.9*
COc1ccc(/C=C/C(=O)OCC(=O)NCc2ccco2)cc1OC	12.6	-11.0	5.2	-0.6	52.2*	-1.5	59.0*	-10.7	-15.7
CCOC(=O)c1c(NC(=O)COC(=O)c2cnccn2)sc(C(=O)NC)c1C	0.6	-1.3	-7.2	-0.5	1.2	1.8	nt	nt	nt
CCc1ccc(S(=O)(=O)/N=C2\C=C(Nc3ccc(O)cc3)C(=O)c3ccccc32)cc1	15.1	20.0	12.3	14.2	-15.1	5.2	nt	nt	nt
COCCN(Cc1ccc(F)cc1)C(=O)c1cc2ccccc2oc1=O	0.3	1.5	-2.3	-1.5	-3.7	-1.1	nt	nt	nt
O=C(NCCCO)c1cc([N+](=O)[O-])cc2c1C=Cc1ccccc1O2	-7.0	-26.9	12.7	-1.9	98.5*	-1.2	-3.2	-7.3	nt
O=Cc1c(-c2ccccc2)cc2oc3ccccc3cc1-2	-2.9	-23.3	-1.1	2.3	-4.2	2.1	nt	nt	nt
